Converted amounts (≈) assume the structure as drawn.
Tests used:
Assay type in all cases: functional
[1] = test system: Streptococcus pneumoniae; assay: Antimicrobial activity against Streptococcus pneumoniae clinical isolates by broth dilution method
[2] = test system: Streptococcus pneumoniae; assay: Antimicrobial activity against Streptococcus pneumoniae clinical isolates assessed as susceptible isolates by broth dilution method
In short: (§1)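 Isolates kept frozen at −70°C in duplicate and revived by hot-loop touching. MICs by the CLSI broth microdilution method active in the year of study, with S. pneumoniae ATCC 49619 as control. Categories assigned with CLSI M100-S19 breakpoints.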

[3] = test system: Streptococcus pneumoniae; assay: Antimicrobial activity against Streptococcus pneumoniae clinical isolates assessed as resistant isolates by broth dilution method
[4] = test system: Streptococcus pneumoniae; assay: Antimicrobial activity against Streptococcus pneumoniae clinical isolates assessed as susceptible isolates by PK/PD technique
[5] = test system: Streptococcus pyogenes; assay: Antimicrobial activity against Streptococcus pyogenes clinical isolates by broth dilution method
[6] = test system: Streptococcus pyogenes; assay: Antimicrobial activity against Streptococcus pyogenes clinical isolates assessed as susceptible isolates by broth dilution method
In short: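 S. pyogenes clinical isolates held at −70°C in duplicate and recovered by hot-loop touching. MICs by the CLSI broth microdilution method in force in the study year, interpreted per CLSI M100-S19.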

[7] = test system: Streptococcus pyogenes; assay: Antimicrobial activity against Streptococcus pyogenes clinical isolates assessed as resistant isolates by broth dilution method
In short: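 S. pyogenes clinical isolates were held at −70°C in duplicate and revived by the hot-loop touching method. MICs were obtained by the CLSI broth microdilution procedure active in the year of study. Resistance was interpreted according to CLSI M100-S19.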

[8] = test system: Haemophilus influenzae; assay: Antimicrobial activity against Haemophilus influenzae clinical isolates by broth dilution method
[9] = test system: Haemophilus influenzae; assay: Antimicrobial activity against Haemophilus influenzae clinical isolates assessed as susceptible isolates by broth dilution method
[10] = test system: Haemophilus influenzae; assay: Antimicrobial activity against Haemophilus influenzae clinical isolates assessed as resistant isolates by broth dilution method
[11] = test system: Haemophilus influenzae; assay: Antimicrobial activity against Haemophilus influenzae clinical isolates assessed as susceptible isolates by PK/PD technique
[12] = test system: Streptococcus pneumoniae; assay: Antimicrobial activity against Streptococcus pneumoniae clinical isolates by based on po dosed broth dilution method; in short: as §1
[13] = test system: Streptococcus pneumoniae; assay: Antimicrobial activity against Streptococcus pneumoniae clinical isolates assessed as susceptible isolates by based on po dosed broth dilution method; in short: as §1
[14] = test system: Streptococcus pneumoniae; assay: Antimicrobial activity against Streptococcus pneumoniae clinical isolates assessed as resistant isolates by based on po dosed broth dilution method
In short: (§2)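 S. pneumoniae clinical isolates were kept frozen at −70°C in duplicate and recovered by hot-loop touching to avoid repeated freeze-thaw. MICs were measured by CLSI broth microdilution as in force in the study year, with S. pneumoniae ATCC 49619 as control strain. Susceptibility categories were interpreted using CLSI M100-S19 breakpoints.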

[15] = test system: Streptococcus pneumoniae; assay: Antimicrobial activity against Streptococcus pneumoniae clinical isolates by based on parenterally dosed broth dilution method; in short: as §1
[16] = test system: Streptococcus pneumoniae; assay: Antimicrobial activity against Streptococcus pneumoniae clinical isolates assessed as susceptible isolates by based on parenterally dosed broth dilution method; in short: as §1
[17] = test system: Streptococcus pneumoniae; assay: Antimicrobial activity against Streptococcus pneumoniae clinical isolates assessed as resistant isolates by based on parenterally dosed broth dilution method in presence of beta-lactamase inhibitor clavulanic acid; in short: as §2
[18] = test system: Streptococcus pneumoniae; assay: Antimicrobial activity against Streptococcus pneumoniae clinical isolates assessed as susceptible isolates by po dosed PK/PD technique
[19] = test system: Streptococcus pneumoniae; assay: Antimicrobial activity against Streptococcus pneumoniae clinical isolates assessed as susceptible isolates by based on parenterally dosed PK/PD technique
[20] = test system: Haemophilus influenzae; assay: Antimicrobial activity against Haemophilus influenzae clinical isolates by based on po dosed broth dilution method
In short: (§3)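 H. influenzae clinical isolates were stored at −70°C in duplicate and recovered by the hot-loop touching method without repeated thawing. MICs were determined by CLSI broth microdilution in Haemophilus test medium, following the method current in the study year. Each medium batch was checked for growth support with H. influenzae ATCC 10211. Controls were H. influenzae ATCC 49247 and ATCC 49766 and E. coli ATCC 35218. Categories were assigned per CLSI M100-S19.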

[21] = test system: Haemophilus influenzae; assay: Antimicrobial activity against Haemophilus influenzae clinical isolates assessed as susceptible isolates by based on po dosed broth dilution method
In short: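 Clinical isolates stored in duplicate at −70°C and recovered by the hot-loop touching method. MICs by the CLSI broth microdilution method current in the study year, in Haemophilus test medium (HTM). Growth support of HTM checked with H. influenzae ATCC 10211. Controls were H. influenzae ATCC 49247 and ATCC 49766 and E. coli ATCC 35218. Susceptibility interpreted per CLSI M100-S19.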

[22] = test system: Haemophilus influenzae; assay: Antimicrobial activity against Haemophilus influenzae clinical isolates assessed as resistant isolates by based on po dosed broth dilution method; in short: as §3
[23] = test system: Haemophilus influenzae; assay: Antimicrobial activity against Haemophilus influenzae clinical isolates by based on po dosed PK/PD technique

| SMILES | MIC50 [1] [mg/L] | MIC90 [1] [mg/L] | Activity [2] [%] | Activity [3] [%] | Activity [4] [%] | MIC50 [5] [mg/L] | MIC90 [5] [mg/L] | Activity [6] [%] | Activity [7] [%] | MIC50 [8] [mg/L] | MIC90 [8] [mg/L] | Activity [9] [%] | Activity [10] [%] | Activity [11] [%] | also measured |
| --- | --- | --- | --- | --- | --- | --- | --- | --- | --- | --- | --- | --- | --- | --- | --- |
| CO/N=C(\C(=O)N[C@@H]1C(=O)N2C(C(=O)O)=C(COC(C)=O)CS[C@H]12)c1csc(N)n1 [CEFOTAXIME] | ≤ 0.015 | 0.25 (≈ 0.549 µM) | 99.6 | 0.2 | 99.6 | ≤ 0.015 | ≤ 0.015 | 100 | 0 | ≤ 0.015 | ≤ 0.015 | 99.9 | 0.1 | 99.9 |  |
| CC1(C)S[C@@H]2[C@H](NC(=O)Cc3ccccc3)C(=O)N2[C@H]1C(=O)O [PENICILLIN G] |  |  |  |  |  | ≤ 0.015 | ≤ 0.015 | 100 | 0 |  |  |  |  |  | MIC50 [12]: ≤ 0.015 mg/L; MIC90 [12]: 0.5 mg/L (≈ 1.5 µM); Activity [13]: 77.1%; Activity [14]: 0.9%; MIC50 [15]: ≤ 0.015 mg/L; MIC90 [15]: 0.5 mg/L (≈ 1.5 µM); Activity [16]: 99.8%; Activity [17]: 0% |
| CC[C@H]1OC(=O)[C@H](C)[C@@H](O[C@H]2C[C@@](C)(OC)[C@@H](O)[C@H](C)O2)[C@H](C)[C@@H](O[C@@H]2O[C@H](C)C[C@H](N(C)C)[C@H]2O)[C@](C)(O)C[C@@H](C)C(=O)[C@H](C)[C@@H](O)[C@]1(C)O [ERYTHROMYCIN] | ≤ 0.015 | ≥ 128 | 78.9 | 21.1 | 78.9 | ≤ 0.015 | 2 (≈ 2.73 µM) | 80.6 | 19 | 1 (≈ 1.36 µM) | 4 (≈ 5.45 µM) |  |  | 32.5 |  |
| N[C@@H](C(=O)N[C@@H]1C(=O)N2C(C(=O)O)=C(Cl)CS[C@H]12)c1ccccc1 [CEFACLOR ANHYDROUS] | 0.125 (≈ 0.34 µM) | 16 (≈ 43.5 µM) | 79.1 | 19 | 75.9 | 0.03 (≈ 0.0816 µM) | < 0.06 |  |  | 1 (≈ 2.72 µM) | 4 (≈ 10.9 µM) | 97.8 | 0 | 25.8 |  |
| CO/N=C(\C(=O)N[C@@H]1C(=O)N2C(C(=O)O)=C(COC(N)=O)CS[C@H]12)c1ccco1 [CEFUROXIME] |  |  |  |  |  | ≤ 0.015 | ≤ 0.015 |  |  |  |  |  |  |  | MIC50 [12]: ≤ 0.015 mg/L; MIC90 [12]: 1 mg/L (≈ 2.36 µM); Activity [13]: 94.5%; Activity [14]: 1.3%; Activity [18]: 94.5%; MIC50 [15]: ≤ 0.015 mg/L; MIC90 [15]: 1 mg/L (≈ 2.36 µM); Activity [16]: 83.8%; Activity [17]: 5.5%; Activity [19]: 99.3%; MIC50 [20]: 0.5 mg/L (≈ 1.18 µM); MIC90 [20]: 1 mg/L (≈ 2.36 µM); Activity [21]: 99.3%; Activity [22]: 0.1%; Activity [23]: 91.4% |
| CC[C@H]1OC(=O)[C@H](C)[C@@H](O[C@H]2C[C@@](C)(OC)[C@@H](O)[C@H](C)O2)[C@H](C)[C@@H](O[C@@H]2O[C@H](C)C[C@H](N(C)C)[C@H]2O)[C@](C)(OC)C[C@@H](C)C(=O)[C@H](C)[C@@H](O)[C@]1(C)O [CLARITHROMYCIN] | ≤ 0.015 | ≥ 128 | 78.2 | 20.9 | 78.2 | ≤ 0.015 | 2 (≈ 2.67 µM) | 80.9 | 16.5 | 2 (≈ 2.67 µM) | 4 (≈ 5.35 µM) | 99.3 | 0 | 5.1 |  |
| CC[C@H]1OC(=O)[C@H](C)[C@@H](O[C@H]2C[C@@](C)(OC)[C@@H](O)[C@H](C)O2)[C@H](C)[C@@H](O[C@@H]2O[C@H](C)C[C@H](N(C)C)[C@H]2O)[C@](C)(O)C[C@@H](C)CN(C)[C@H](C)[C@@H](O)[C@]1(C)O [AZITHROMYCIN] | ≤ 0.015 | ≥ 128 | 77.6 | 20.8 | 74.3 | ≤ 0.015 | 2 (≈ 2.67 µM) | 81.1 | 11.6 | 0.25 (≈ 0.334 µM) | 1 (≈ 1.34 µM) | 100 | 0 | 23.8 |  |
| CC1(C)S[C@@H]2[C@H](NC(=O)[C@H](N)c3ccccc3)C(=O)N2[C@H]1C(=O)O [AMPICILLIN] | ≤ 0.015 | 2 (≈ 5.72 µM) |  |  | 93.4 | ≤ 0.015 | ≤ 0.015 | 100 | 0 | 0.12 (≈ 0.343 µM) | 4 (≈ 11.4 µM) | 83.9 | 13.3 | 86.7 |  |
| C[C@H]1COc2c(N3CCN(C)CC3)c(F)cc3c(=O)c(C(=O)O)cn1c23.C[C@H]1COc2c(N3CCN(C)CC3)c(F)cc3c(=O)c(C(=O)O)cn1c23.O [LEVOFLOXACIN] | 0.125 | 0.25 | 97.6 | 0.5 | 97.7 | 0.125 | 0.25 | 100 | 0 | ≤ 0.015 | ≤ 0.015 | 99.9 | 0.1 | 99.9 |  |
